Molecules are shown by their SMILES. The source made the active and inactive calls. The rule behind the calls is not given here.

In one assay the test system is Nucleic Acid. Description: DNA intercalative activity assessed retardation in migration of negatively supercoiled small circular Escherichia coli pBSKS in agarose gel electrophoresis at 100 uM. The class given is nucleic-acid assay. In outline: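 250 ng negatively supercoiled pBSKS incubated 10 min at 37 °C with compound at 100 µM in 1% (v/v) DMSO; ethidium bromide 1 µg/mL as intercalator control. Run on 1% agarose in 1× TBE without ethidium bromide at 0.5 V/cm (low field); retardation of migration scored.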

Assay [1] has as its target DNA topoisomerase 2-alpha (Homo sapiens) (UniProt P11388). Description: Inhibition of human topoisomerase 2 alpha-mediated bacterial plasmid DNA relaxation assessed as pRYG negative supercoiled form at 100 uM.
For assay [2] the target is unchanged. The experiment in a line: Inhibition of human topoisomerase 2 alpha-mediated bacterial plasmid DNA relaxation assessed as pRYG negative supercoiled form added 100 uM after relaxation.
For assay [3] the target is unchanged. Description: Inhibition of human topoisomerase 2 alpha-mediated Crithidia fasciculate kDNA decatenation at 100 uM.

DNA topoisomerase 2-alpha (Homo sapiens), sequence (P11388 whole entry): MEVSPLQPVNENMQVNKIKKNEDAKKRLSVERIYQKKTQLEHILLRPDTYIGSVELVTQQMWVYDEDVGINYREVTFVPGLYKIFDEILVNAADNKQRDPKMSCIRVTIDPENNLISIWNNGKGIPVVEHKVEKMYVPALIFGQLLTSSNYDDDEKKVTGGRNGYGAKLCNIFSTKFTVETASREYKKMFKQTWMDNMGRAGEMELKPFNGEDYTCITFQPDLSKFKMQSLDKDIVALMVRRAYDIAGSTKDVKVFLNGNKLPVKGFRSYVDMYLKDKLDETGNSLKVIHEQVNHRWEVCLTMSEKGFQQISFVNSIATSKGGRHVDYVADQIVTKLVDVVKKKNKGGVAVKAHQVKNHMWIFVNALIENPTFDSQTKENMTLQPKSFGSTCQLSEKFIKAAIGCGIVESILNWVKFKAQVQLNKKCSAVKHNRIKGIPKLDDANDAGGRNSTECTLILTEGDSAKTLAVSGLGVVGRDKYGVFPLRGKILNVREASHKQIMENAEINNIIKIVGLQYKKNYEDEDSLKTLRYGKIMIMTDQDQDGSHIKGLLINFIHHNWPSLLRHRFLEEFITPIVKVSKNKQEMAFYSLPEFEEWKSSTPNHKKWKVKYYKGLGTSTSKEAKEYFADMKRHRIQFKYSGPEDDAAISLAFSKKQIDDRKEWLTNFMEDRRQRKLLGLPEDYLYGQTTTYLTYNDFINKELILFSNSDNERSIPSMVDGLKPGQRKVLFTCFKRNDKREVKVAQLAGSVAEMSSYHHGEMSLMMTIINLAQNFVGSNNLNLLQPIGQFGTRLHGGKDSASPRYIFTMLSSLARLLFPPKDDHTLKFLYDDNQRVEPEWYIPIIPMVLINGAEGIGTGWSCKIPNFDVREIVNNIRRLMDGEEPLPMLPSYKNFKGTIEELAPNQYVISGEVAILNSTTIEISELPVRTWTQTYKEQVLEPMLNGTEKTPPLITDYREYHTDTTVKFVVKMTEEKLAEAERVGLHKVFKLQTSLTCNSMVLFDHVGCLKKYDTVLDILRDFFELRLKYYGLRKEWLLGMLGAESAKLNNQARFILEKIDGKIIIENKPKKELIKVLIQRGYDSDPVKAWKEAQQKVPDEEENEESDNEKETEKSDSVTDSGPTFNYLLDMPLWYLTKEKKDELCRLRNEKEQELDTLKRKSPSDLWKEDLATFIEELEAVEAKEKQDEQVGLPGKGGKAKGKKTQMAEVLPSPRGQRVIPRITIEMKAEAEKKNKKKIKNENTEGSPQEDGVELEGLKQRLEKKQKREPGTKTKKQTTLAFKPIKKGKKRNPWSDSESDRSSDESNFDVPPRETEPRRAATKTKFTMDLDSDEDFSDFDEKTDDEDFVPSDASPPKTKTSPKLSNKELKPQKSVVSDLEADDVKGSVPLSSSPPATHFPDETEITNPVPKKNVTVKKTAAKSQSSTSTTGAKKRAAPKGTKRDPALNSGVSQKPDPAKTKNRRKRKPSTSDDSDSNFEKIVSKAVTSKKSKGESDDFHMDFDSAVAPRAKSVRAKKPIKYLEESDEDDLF

With `C[C@@H]1CC[C@H]2[C@H]1C1=C(OC2(C)C)C(=O)c2ccccc2C1=O`, the outcome (in the assay with Nucleic Acid; in assay [1]; in assay [2]; in assay [3]) was inactive.

As for `CC1(C)OC2=C(C(=O)c3ccccc3C2=O)[C@H]2c3c(ccc4ccccc34)OC[C@H]21`, the result (with Nucleic Acid; in assay [1]; in assay [2]; in assay [3]) was inactive.

With `C[C@@H]1CC[C@@H]2[C@@H](C1)C1=C(OC2(C)C)C(=O)c2ccccc2C1=O`, the outcome (with Nucleic Acid; in assay [1]; in assay [2]; in assay [3]) was inactive.

Regarding `CC1(C)OC2=C(C(=O)c3ccccc3C2=O)[C@H]2c3cc(Br)ccc3OC[C@H]21`, the outcome (in the assay with Nucleic Acid; in assay [2]) was inactive. Moreover, the outcome in assay [1] and in assay [3] was Active.

As to `CC1(C)OC2=C(C(=O)c3ccccc3C2=O)[C@H]2c3cc(Br)cc(Br)c3OC[C@H]21`, the outcome (in the assay with Nucleic Acid; in assay [2]) was inactive. In addition, the outcome in assay [1] and in assay [3] was Active.

On to `COc1ccc2c(c1)OC[C@@H]1[C@H]2C2=C(OC1(C)C)C(=O)c1ccccc1C2=O`, for which the result (in the assay on Nucleic Acid; in assay [2]) was inactive. Further, the result in assay [1] and in assay [3] was Active.

Regarding `COc1cc([C@@H]2c3cc4c(cc3[C@@H](O[C@@H]3O[C@@H]5CO[C@@H](C)O[C@H]5[C@H](O)[C@H]3O)[C@H]3COC(=O)[C@H]23)OCO4)cc(OC)c1O`, the result (in the assay with Nucleic Acid; in assay [1]) was inactive. For the same compound, the outcome in assay [2] was Active.

With `Cc1c2ccncc2c(C)c2c1[nH]c1ccccc12`, the result (in the assay on Nucleic Acid; in assay [1]) was Active. For the same compound, in assay [2], the result was inactive.

For `C[C@H]1CC[C@H]2[C@H](C1)C1=C(OC2(C)C)c2ccccc2C(=O)C1=O`, the result (with Nucleic Acid; in assay [1]; in assay [2]; in assay [3]) was inactive.

On to `CC[n+]1c(-c2ccccc2)c2cc(N)ccc2c2ccc(N)cc21`, for which the outcome in the assay with Nucleic Acid was Active.

In the case of `COc1ccc2c(c1)OC[C@H]1[C@@H]2C2=C(OC1(C)C)c1ccccc1C(=O)C2=O`, the result (with Nucleic Acid; in assay [2]) was inactive. In addition, the outcome in assay [1] and in assay [3] was Active.

Consider `CC1(C)OC2=C(C(=O)C(=O)c3ccccc32)[C@@H]2c3c(ccc4ccccc34)OC[C@@H]21`, for which the result (with Nucleic Acid; in assay [2]) was inactive. Also, the result in assay [1] and in assay [3] was Active.

For the compound `CC1(C)OC2=C(C(=O)C(=O)c3ccccc32)[C@@H]2c3cc(Br)ccc3OC[C@@H]21`, the result (in the assay on Nucleic Acid; in assay [2]) was inactive. The outcome in assay [1] and in assay [3] was Active.

Turning to `C[C@H]1CC[C@@H]2[C@@H]1C1=C(OC2(C)C)c2ccccc2C(=O)C1=O`, the outcome (in the assay with Nucleic Acid; in assay [1]; in assay [2]; in assay [3]) was inactive.

These data come from ChEMBL document CHEMBL1142459, “Design and synthesis of a novel series of pyranonaphthoquinones as topoisomerase II catalytic inhibitors” (J Med Chem, 2008).
